The structures appear in SMILES notation.

Assay [1] deals with Heat shock protein HSP 90-alpha (Homo sapiens, UniProt P07900). Nature of the assay: Displacement of Cy3B-GM from recombinant Hsp90alpha (unknown origin) after 24 hrs by fluorescence polarization assay. Background: Fluorescence polarisation rises when a labelled molecule tumbles more slowly, as on binding a larger partner.
Assay [2] concerns the target Heat shock protein HSP 90-beta (Homo sapiens, UniProt P08238).
The target in a further assay is Endoplasmin (Canis lupus familiaris, UniProt P41148). Nature of the assay: Displacement of Cy3B-GM from recombinant Grp94 (unknown origin) after 24 hrs by fluorescence polarization assay.
Chain of Endoplasmin (P41148 whole entry): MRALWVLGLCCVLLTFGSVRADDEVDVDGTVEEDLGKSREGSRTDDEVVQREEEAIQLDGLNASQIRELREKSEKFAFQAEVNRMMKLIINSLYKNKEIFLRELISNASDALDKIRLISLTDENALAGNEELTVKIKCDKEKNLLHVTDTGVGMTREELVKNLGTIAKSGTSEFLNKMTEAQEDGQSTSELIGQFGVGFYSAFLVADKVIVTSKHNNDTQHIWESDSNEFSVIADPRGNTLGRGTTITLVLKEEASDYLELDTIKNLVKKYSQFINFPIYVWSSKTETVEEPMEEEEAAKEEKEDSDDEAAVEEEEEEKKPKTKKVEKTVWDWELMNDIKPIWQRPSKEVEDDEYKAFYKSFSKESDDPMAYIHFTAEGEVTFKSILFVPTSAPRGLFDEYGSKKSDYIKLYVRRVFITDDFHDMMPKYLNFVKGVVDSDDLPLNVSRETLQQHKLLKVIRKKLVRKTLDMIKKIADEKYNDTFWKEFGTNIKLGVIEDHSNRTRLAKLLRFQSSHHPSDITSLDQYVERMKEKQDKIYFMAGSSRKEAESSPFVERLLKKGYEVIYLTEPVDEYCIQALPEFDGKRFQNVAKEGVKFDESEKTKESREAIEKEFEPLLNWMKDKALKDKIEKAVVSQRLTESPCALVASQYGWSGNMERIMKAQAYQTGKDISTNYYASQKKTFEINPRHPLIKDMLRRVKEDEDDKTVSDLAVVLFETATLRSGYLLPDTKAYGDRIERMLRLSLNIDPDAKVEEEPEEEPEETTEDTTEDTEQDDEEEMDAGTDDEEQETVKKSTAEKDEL
Assay [3] deals with T1, Heat shock protein 75 kDa, mitochondrial (Homo sapiens, UniProt Q12931).
T1 sequence (Q12931 whole entry): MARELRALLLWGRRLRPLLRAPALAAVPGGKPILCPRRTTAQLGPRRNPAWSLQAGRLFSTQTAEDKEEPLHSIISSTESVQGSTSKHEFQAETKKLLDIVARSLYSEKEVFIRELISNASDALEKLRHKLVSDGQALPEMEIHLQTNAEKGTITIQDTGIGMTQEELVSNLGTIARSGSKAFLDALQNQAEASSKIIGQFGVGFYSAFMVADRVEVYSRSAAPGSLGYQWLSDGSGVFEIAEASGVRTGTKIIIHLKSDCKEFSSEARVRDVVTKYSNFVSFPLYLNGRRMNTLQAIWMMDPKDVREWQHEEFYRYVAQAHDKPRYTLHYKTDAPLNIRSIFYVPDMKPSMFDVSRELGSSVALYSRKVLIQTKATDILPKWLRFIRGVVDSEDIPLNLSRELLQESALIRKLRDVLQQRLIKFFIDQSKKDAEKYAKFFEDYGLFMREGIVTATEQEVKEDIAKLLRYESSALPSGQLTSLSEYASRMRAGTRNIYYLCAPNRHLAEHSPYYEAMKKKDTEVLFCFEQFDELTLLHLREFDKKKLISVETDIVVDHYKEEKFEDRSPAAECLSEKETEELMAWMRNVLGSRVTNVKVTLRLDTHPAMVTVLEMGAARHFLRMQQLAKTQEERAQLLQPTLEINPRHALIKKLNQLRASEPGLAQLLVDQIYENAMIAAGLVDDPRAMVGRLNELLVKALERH
Kind of assay: Displacement of PU-FITC3 from recombinant TRAP-1 (unknown origin) after 24 hrs by fluorescence polarization assay.

In assay [4] the target is MAP kinase-interacting serine/threonine-protein kinase 2 (Homo sapiens) (UniProt Q9HBH9). Kind of assay: Inhibition of human MKNK2 at 10 uM after 1 hr by qPCR analysis relative to control. The essentials: (§1)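 Compound tested at 10 μM in a scanEDGE 97 active-site competition binding panel. Incubation was 1 h at room temperature, then washing and elution with non-biotinylated ligand. Bead-bound kinase was quantified by qPCR; values are % inhibition.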
Chain of MAP kinase-interacting serine/threonine-protein kinase 2 (Homo sapiens) (Q9HBH9 whole entry, looked up): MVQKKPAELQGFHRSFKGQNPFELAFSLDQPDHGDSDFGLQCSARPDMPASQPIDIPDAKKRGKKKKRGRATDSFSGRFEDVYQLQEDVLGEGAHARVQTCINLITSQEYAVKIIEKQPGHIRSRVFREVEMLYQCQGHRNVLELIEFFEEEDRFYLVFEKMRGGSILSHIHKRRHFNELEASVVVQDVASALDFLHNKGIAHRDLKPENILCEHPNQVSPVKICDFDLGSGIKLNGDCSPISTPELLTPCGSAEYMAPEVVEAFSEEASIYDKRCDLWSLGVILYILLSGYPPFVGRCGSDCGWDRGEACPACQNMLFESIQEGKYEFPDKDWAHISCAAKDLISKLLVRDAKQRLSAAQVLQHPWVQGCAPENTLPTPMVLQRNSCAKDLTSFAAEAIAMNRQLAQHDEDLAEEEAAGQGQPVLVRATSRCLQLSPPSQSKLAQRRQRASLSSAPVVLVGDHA
A general note: In qPCR the cycle at which signal appears reflects the starting amount.

Assay [5] addresses Rho-associated protein kinase 2 (Homo sapiens) (UniProt O75116). Nature of the assay: Inhibition of human ROCK2 at 10 uM after 1 hr by qPCR analysis relative to control. The essentials: as §1
The species entered for the next assay is Homo sapiens. Nature of the assay: Selectivity ratio of IC50 for recombinant Grp94 (unknown origin) to IC50 for recombinant Hsp90alpha (unknown origin).

Chain of Heat shock protein HSP 90-beta (P08238 whole entry): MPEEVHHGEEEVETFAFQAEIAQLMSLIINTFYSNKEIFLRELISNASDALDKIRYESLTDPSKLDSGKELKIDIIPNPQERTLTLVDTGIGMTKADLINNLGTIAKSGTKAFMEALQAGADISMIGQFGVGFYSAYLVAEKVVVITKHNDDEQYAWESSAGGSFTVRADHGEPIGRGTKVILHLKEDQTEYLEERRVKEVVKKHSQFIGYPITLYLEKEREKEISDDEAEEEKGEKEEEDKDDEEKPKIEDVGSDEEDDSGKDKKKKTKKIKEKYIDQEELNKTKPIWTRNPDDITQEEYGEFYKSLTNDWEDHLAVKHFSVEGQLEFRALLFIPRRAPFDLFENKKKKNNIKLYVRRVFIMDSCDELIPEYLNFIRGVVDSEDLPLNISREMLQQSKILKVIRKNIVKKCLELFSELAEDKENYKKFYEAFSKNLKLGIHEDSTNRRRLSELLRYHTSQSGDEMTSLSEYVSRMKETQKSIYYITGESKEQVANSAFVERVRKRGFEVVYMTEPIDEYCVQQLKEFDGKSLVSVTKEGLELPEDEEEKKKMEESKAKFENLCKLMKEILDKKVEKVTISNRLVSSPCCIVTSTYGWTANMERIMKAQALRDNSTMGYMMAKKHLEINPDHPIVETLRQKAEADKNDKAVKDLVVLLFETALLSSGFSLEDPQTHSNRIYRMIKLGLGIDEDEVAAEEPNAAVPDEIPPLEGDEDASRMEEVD
Chain of Rho-associated protein kinase 2 (Homo sapiens) (O75116 whole entry, looked up): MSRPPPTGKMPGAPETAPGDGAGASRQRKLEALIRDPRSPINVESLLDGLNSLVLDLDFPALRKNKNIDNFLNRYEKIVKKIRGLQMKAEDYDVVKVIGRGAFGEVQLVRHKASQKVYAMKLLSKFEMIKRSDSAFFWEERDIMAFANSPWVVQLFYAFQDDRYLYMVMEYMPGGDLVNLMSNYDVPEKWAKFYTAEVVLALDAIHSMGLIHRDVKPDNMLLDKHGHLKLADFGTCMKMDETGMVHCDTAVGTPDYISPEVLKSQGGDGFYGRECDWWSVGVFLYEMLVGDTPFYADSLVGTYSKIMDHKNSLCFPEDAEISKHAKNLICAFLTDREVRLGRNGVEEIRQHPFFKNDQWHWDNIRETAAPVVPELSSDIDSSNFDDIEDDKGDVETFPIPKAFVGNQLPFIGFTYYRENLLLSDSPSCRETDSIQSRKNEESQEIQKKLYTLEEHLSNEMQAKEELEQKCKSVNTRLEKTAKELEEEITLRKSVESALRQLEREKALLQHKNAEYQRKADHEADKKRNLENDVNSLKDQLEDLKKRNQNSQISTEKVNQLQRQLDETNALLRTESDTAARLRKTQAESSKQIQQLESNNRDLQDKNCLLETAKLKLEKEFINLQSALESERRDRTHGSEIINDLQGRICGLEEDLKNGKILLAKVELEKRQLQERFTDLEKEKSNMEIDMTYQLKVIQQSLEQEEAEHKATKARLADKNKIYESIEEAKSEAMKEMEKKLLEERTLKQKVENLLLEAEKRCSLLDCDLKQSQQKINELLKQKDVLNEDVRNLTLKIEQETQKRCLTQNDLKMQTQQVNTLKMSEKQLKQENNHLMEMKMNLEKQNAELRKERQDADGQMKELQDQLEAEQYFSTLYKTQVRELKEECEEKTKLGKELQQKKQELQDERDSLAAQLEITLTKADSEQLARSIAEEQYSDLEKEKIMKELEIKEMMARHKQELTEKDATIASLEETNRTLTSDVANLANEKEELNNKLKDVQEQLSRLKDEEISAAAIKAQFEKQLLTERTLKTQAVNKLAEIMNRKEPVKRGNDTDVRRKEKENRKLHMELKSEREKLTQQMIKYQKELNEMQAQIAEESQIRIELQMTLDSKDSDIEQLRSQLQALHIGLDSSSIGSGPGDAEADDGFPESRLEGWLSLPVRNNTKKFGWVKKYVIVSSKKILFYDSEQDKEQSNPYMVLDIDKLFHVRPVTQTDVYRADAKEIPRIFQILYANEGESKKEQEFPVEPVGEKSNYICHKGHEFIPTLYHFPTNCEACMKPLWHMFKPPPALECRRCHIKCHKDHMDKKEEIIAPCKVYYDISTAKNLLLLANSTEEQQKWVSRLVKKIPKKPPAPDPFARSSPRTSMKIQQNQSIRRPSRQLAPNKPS

On to `C#CCCCn1c(Sc2cc(C(F)(F)F)ccc2Cl)nc2c(N)ncnc21`, for which the results for the IC50 (in assay [1]; in assay [2]; at Endoplasmin) were over 100 µM, over 100 µM and 0.5 µM, respectively.
Regarding `C#CCCCn1c(Sc2ccccc2CO)nc2c(N)ncnc21`, at Endoplasmin, the concentration for half-maximal inhibition (IC50) came out at 29.4 µM.
For the compound `CCCC(C)n1c(Sc2cc(Cl)cc(Cl)c2)nc2c(N)ncnc21` (stereo unspecified), the figures for the IC50 (in assay [1]; on Endoplasmin) were over 50 µM and 14.3 µM, respectively.
On to `C#CCCn1c(Sc2cc(Cl)cc(Cl)c2)nc2c(N)ncnc21`, for which the IC50 in assay [1] was over 50 µM; at Endoplasmin, 0.287 µM.
On to `Nc1ncnc2c1nc(Sc1cc(Cl)cc(Cl)c1)n2CCC(F)(F)F`, for which the IC50 at Endoplasmin came out at 0.56 µM.
In the case of `C#CCCCn1c(C(=O)c2ccc(Cl)cc2Cl)nc2c(N)ncnc21`, the IC50 in assay [1] is over 100 µM; on Endoplasmin, 0.34 µM; in assay [3], 4.98 µM.
On to `C#CCCCn1c(Sc2cc(Cl)cc(Br)c2)nc2c(N)ncnc21`, for which the IC50 in assay [1] was over 100 µM; in assay [2] it was over 100 µM; on Endoplasmin it was 0.24 µM.
Take `Cc1ccc(Sc2nc3c(N)ncn(CCCNC(C)C)c-3n2)c(C)c1`: the IC50 on Endoplasmin is over 25 µM.
As to `CC#CCn1c(Sc2cc(Cl)cc(Cl)c2)nc2c(N)ncnc21`, the IC50 on Endoplasmin came to 5.1 µM.
For the compound `C#CCCn1c(Sc2ccc(Cl)cc2Cl)nc2c(N)ncnc21`, the IC50 was over 50 µM in assay [1], 0.39 µM on Endoplasmin and 7.23 µM in assay [3].
Take `C#CCCCn1c(S(=O)(=O)c2ccc(Cl)cc2Cl)nc2c(N)ncnc21`: on Endoplasmin, the IC50 is 4.7 µM.
Still for that read-out and setting: in the case of `C#CCCCn1c(Sc2cc(Cl)ccc2Cl)nc2c(N)ncnc21` it was 0.53 µM.
Turning to `C#CCC(C)n1c(Sc2cc(Cl)cc(Cl)c2)nc2c(N)ncnc21` (stereo unspecified), the IC50 was over 50 µM in assay [1] and 5.8 µM on Endoplasmin.
Turning to `Nc1ncnc2c1nc(Sc1cc(Cl)cc(Cl)c1)n2CCCCCC(F)(F)F`, the IC50 was over 50 µM in assay [1] and 1.65 µM at Endoplasmin.
`C#CCCCn1c(Sc2ccc(Cl)cc2)nc2c(N)ncnc21`: the IC50 at Endoplasmin turned out to be 1.5 µM.
On to `Nc1ncnc2c1nc(Sc1cc(Cl)cc(Cl)c1)n2CCc1ccccc1`, for which the IC50 in assay [1] is over 50 µM; on Endoplasmin, over 2.5 µM.
With `C#CCCCn1c(Sc2ccc(Cl)cc2Cl)nc2c(N)ncnc21`, the IC50 at Endoplasmin came out at 0.12 µM. Moreover, the inhibition in assay [4] amounted to 34%; in assay [5], 32%.
For the compound `C#CCC(CC)n1c(Sc2cc(Cl)cc(Cl)c2)nc2c(N)ncnc21` (stereo unspecified), the IC50 in assay [1] is over 100 µM; at Endoplasmin, over 5 µM.
Turning to `CC(C)NCCCn1c(Sc2ccc(Cl)cc2Cl)nc2c(N)nccc21`, the results for the IC50 (in assay [1]; on Endoplasmin; in assay [3]) were over 50 µM, 3.44 µM and 14.1 µM, respectively.
For `C#CCCCn1c(Sc2cc(Br)cc(Br)c2)nc2c(N)ncnc21`, the IC50 in assay [1] was over 50 µM; at Endoplasmin, 0.29 µM.
For `C#CCCCn1c(Oc2ccc(Cl)cc2Cl)nc2c(N)ncnc21`, the IC50 was over 100 µM in assay [1] and 0.5 µM at Endoplasmin.
As to `C#CCC(CC)n1c(Sc2ccc(Cl)cc2Cl)nc2c(N)ncnc21` (stereo unspecified), the IC50 in assay [1] was over 50 µM; at Endoplasmin, 0.92 µM; in assay [3] it was over 50 µM.
Regarding `CCCCn1c(Sc2cc(Cl)cc(Cl)c2)nc2c(N)ncnc21`, in assay [1], the IC50 is over 50 µM.
On to `Nc1ncnc2c1nc(Sc1cc(Cl)cc(Cl)c1)n2CCCC(F)(F)F`, for which the IC50 on Endoplasmin turned out to be 0.502 µM.
Take `C#CCCCn1c(Sc2c(C)cc(C)cc2C)nc2c(N)ncnc21`: the IC50 is over 500 µM in assay [1], over 500 µM in assay [2] and 2.1 µM at Endoplasmin.
For the compound `C#CCCCn1c(Sc2ccc(OC)cc2OC)nc2c(N)ncnc21`, the IC50 in assay [1] was over 50 µM; in assay [2], over 50 µM; on Endoplasmin it was 34.5 µM.
On to `C#CCCCn1c(Sc2ccc(Br)cc2Cl)nc2c(N)ncnc21`, for which the IC50 in assay [1] is over 50 µM; at Endoplasmin, 0.39 µM.
In the same order, the values of `Nc1ncnc2c1nc(Sc1cc(Cl)cc(Cl)c1)n2Cc1ccccc1` are over 50 µM and over 5 µM.
Take `C#CCC(C)n1c(Sc2ccc(Cl)cc2Cl)nc2c(N)ncnc21` (stereo unspecified): the IC50 is over 50 µM in assay [1] and 5 µM on Endoplasmin.
Consider `C#CCCCn1c(Sc2ccccc2OC(F)(F)F)nc2c(N)ncnc21`, for which the IC50 on Endoplasmin is 1.4 µM.
Take `C#CCCCn1c(Sc2ccc(OC)cc2)nc2c(N)ncnc21`: on Endoplasmin, the IC50 came out at 1.13 µM.
Consider `C#CCCCn1c([S+]([O-])c2ccc(Cl)cc2Cl)nc2c(N)ncnc21` (stereo unspecified), for which the IC50 came to 24.9 µM in assay [1] and 5.4 µM on Endoplasmin.
Taken in the same sequence, the figures for `CC(C)NCCCn1c(Sc2cc3c(cc2N(C)C)OCO3)nc2c(N)ncnc21` were 0.1 µM and 0.265 µM.
Turning to `CC(C)NCCCn1c(Sc2cc(Cl)cc(Cl)c2)nc2c(N)nccc21`, the values for the IC50 (on Endoplasmin; in assay [3]) were 1.08 µM and 7.2 µM, respectively.
For `Nc1ncnc2c1nc(Sc1cc(Cl)cc(Cl)c1)n2CCCCC(F)(F)F`, on Endoplasmin, the IC50 was determined as 2.74 µM.
Regarding `C#CCCCn1c(Sc2ccccc2Cl)nc2c(N)ncnc21`, the IC50 on Endoplasmin was found to be 0.35 µM.
Turning to `C#CCCCn1c(Sc2cc(Cl)c(Cl)cc2Cl)nc2c(N)ncnc21`, the IC50 on Endoplasmin came to 0.17 µM.
As for `C#CCCCn1c(Cc2ccc(Cl)cc2Cl)nc2c(N)ncnc21`, the IC50 in assay [1] is over 100 µM; at Endoplasmin, 0.7 µM.
In the case of `C#CCCCn1c(Sc2cc(C)cc(C)c2)nc2c(N)ncnc21`, on Endoplasmin, the IC50 worked out at 11.5 µM.
Take `C#CCCCn1c(Sc2cc(Cl)nc(Cl)c2)nc2c(N)ncnc21`: the figures for the IC50 (in assay [1]; at Endoplasmin; in assay [3]) were 8.3 µM, 1.9 µM and 9.6 µM, respectively.
As for `C#CCCCn1c(Sc2ccccc2OC)nc2c(N)ncnc21`, the 50% inhibitory concentration (IC50) in assay [1] is over 100 µM; in assay [2], over 100 µM; on Endoplasmin, 6.2 µM.
With `C#CCCCn1c(Sc2cc(Cl)cc(Cl)c2)nc2c(N)ncnc21`, the IC50 in assay [1] was over 500 µM; in assay [2], over 500 µM; at Endoplasmin, 0.26 µM; in assay [3] it was 83.6 µM.
Turning to `C#CCCCn1c(Sc2ccc(Cl)c(Cl)c2)nc2c(N)ncnc21`, the IC50 stood at 1.96 µM in assay [1] and 0.695 µM at Endoplasmin.
Consider `CCCC(C)n1c(Sc2ccc(Cl)cc2Cl)nc2c(N)ncnc21` (stereo unspecified), for which the IC50 in assay [1] was over 100 µM; at Endoplasmin, 2.48 µM; in assay [3] it was over 50 µM.
On to `CC(C)NCCCn1c(Sc2cc3c(cc2I)OCO3)nc2c(N)nccc21`, for which the IC50 in assay [1] came out at 0.028 µM; on Endoplasmin it was 0.101 µM. Besides, the Ratio IC50 in the assay filed under Homo sapiens was 4.
Take `C#CCCCCn1c(Sc2cc(Cl)cc(Cl)c2)nc2c(N)ncnc21`: the IC50 is over 50 µM in assay [1] and 0.665 µM at Endoplasmin.
In the case of `C#CCCCn1c(Sc2ccc(Cl)c(Cl)c2Cl)nc2c(N)ncnc21`, the IC50 came to 16 µM in assay [1], 39.5 µM in assay [2], 0.43 µM on Endoplasmin and 3.6 µM in assay [3].

The IC50 is the concentration that gives 50% inhibition. What is called inhibition is the drop in the measured response relative to a control, in per cent. A higher inhibition goes with a strong effect.

Source of the values: ChEMBL document CHEMBL3425404, “Structure-activity relationship in a purine-scaffold compound series with selectivity for the endoplasmic reticulum Hsp90 paralog Grp94” (J Med Chem, 2015).
